RBBP9 inhibitor: human RBBP9 hydrolase inhibition; inhibition, % at 7.94 µM; recombinant RBBP9, FP-Rh probe fluorescence polarization; 220,000 tested, 0.2% active; O75884; AID 1515;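 active = inhibition above the campaign mean of all tested compounds plus 3 SD, cut at about 14% in these data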;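 note: plate controls were DMSO wells with RBBP9 for no effect and wells lacking RBBP9 protein for full effect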
Target sequence (O75884 whole entry, looked up): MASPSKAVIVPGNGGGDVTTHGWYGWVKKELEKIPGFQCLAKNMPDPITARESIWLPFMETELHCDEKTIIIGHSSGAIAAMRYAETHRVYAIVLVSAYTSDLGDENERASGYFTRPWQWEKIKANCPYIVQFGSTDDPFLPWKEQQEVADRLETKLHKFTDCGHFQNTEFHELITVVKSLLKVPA
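Test system – recombinant human RBBP9 · Input – RBBP9 2.5 µM in dispensing solution, pre-mixing · Medium – Tris buffer pH 8.0, NaCl, Pluronic · Schedule – preincubation 30 min plus labeling 45 min at 25 °C · Measured by – fluorescence polarization · Measure – % inhibition · Controls – DMSO and no-protein wells · Replicates – one well per compound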
MBD2 DNA inh: blocks human MBD2 binding to methylated DNA; 370,000 tested, 0.31% active; inhibition, % at 4.4 µM; Q9UBB5; AID 686964; TR-FRET, MBD2 binding to methylated oligonucleotide; in the data active = inhibition above about 13%
UHRF1 MBD2 ctr: blocks human UHRF1 binding to methylated DNA; inhibition, % at 4.4 µM; 370,000 tested, 0.75% active; UHRF1 binding to methylated oligo, TR-FRET; in the data active = inhibition above about 21%;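 note: UHRF1 SRA domain binding a hemimethylated CpG hairpin DNA probe; 0% = median of test compound wells and 100% = reference inhibitor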
LEDGF integ inh: blocks HIV-1 LEDGF/p75-dependent DNA integration | TR-FRET IN-LEDGF/p75 DNA integration, Eu/Cy5 | inhibition, % at 3.7 µM | 370,000 tested, 0.64% active | AID 743269;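 active = inhibition above the screen-wide mean plus 3 SD, cut at about 13% in these data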;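 note: signal is the Cy5 over europium emission ratio at 671 and 618 nm; 0% = plate median of compound wells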
ABHD5 PLIN5 PPI: blocks binding of human ABHD5 to perilipin-5; 360,000 tested, 0.78% active; inhibition, % at 4 µM; AID 602281; Q00G26+Q8WTS1; Split G. princeps luciferase complementation, luminescence, 4 h;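 active = inhibition above the mean inhibition across every tested compound plus 3 SD, cut at about 22% in these data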;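 note: 0% = DMSO only wells and the 100% control is not disclosed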
PRMT1 inh: blocks human protein arginine methyltransferase 1. Q99873. recombinant PRMT1, activity-based probe fluorescence polarization. inhibition, % at 2.79 µM. 370,000 tested, 1.3% active. AID 652257;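 active = inhibition above about 21% made by adding two undisclosed values, limit read from the data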
Target sequence (Q99873 whole entry, looked up): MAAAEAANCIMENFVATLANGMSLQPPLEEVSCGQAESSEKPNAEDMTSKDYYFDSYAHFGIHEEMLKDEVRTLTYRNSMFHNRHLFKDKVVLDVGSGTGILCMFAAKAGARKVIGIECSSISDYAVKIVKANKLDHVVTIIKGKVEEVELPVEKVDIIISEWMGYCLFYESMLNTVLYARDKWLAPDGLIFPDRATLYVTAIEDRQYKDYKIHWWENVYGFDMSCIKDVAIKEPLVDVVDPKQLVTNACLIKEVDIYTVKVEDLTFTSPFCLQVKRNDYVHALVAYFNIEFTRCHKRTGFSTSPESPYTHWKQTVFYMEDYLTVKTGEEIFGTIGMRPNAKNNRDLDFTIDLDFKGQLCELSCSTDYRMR
An asterisk follows results filed as active; nt = no result shown. Sampled rows, rich in hits. Any-hit rate of the full collection: about 3.1%.

SMILES	RBBP9 inhibitor	MBD2 DNA inh	UHRF1 MBD2 ctr	LEDGF integ inh	ABHD5 PLIN5 PPI	PRMT1 inh
O=C(NC1CCCCN(Cc2cccc(C(F)(F)F)c2)C1=O)c1cccc(C(F)(F)F)c1 (configuration not stated)	nt	0	1	1	nt	4
CC(=O)C1(C(=O)NCc2ccccc2)CC(c2ccccc2C(F)(F)F)=NO1 (configuration not stated)	nt	1	-2	2	nt	-1
CCCCC(=O)NC(c1ccc(Cl)cc1)c1ccc2cccnc2c1O (configuration not stated)	nt	-6	-8	2	22*	-8
Cc1ccc2nc(-c3ccccc3)c(CN3CCN(c4ccccc4F)CC3)n2c1	-7	-1	23*	0	-1	3
CCCCCCCCN1C(=O)[C@@H](CC(=O)NCCCN2CCCC2=O)C[C@@]2(C(=O)OC)C1=C[C@H](C(C)(C)C)O[C@@H]2C	nt	-1	35*	4	nt	1
CC1=NN(c2ccc(Cl)c(C(=O)O)c2)C(=O)/C1=C\c1ccc(-c2ccc(C(=O)O)cc2)o1	-8	-3	3	-1	-7	4
COC(=O)c1ccc(CC(=O)c2c(C)cc(O)cc2O)o1	3	-4	-5	10	2	24*
O=C(COc1cccnc1[N+](=O)[O-])N1CCN(C(=O)c2ccco2)CC1	-5	4	25*	-6	0	0
C[C@@H]1CN([C@H](C)CO)C(=O)CCCn2nncc2CO[C@@H]1CN(C)C(=O)Nc1ccccc1	nt	-5	2	-3	nt	0
COc1ccc(N2CCN(c3ccc4nnc(CCC(=O)Nc5ccc(C)cc5)n4n3)CC2)cc1	nt	4	21*	0	0	-4
O=C(CNS(=O)(=O)c1ccccc1)N1CCCC1	-7	13	21*	7	-2	1
COc1cc2c(cc1NC(=O)CSc1nnc(-c3ccccc3C)n1Cc1ccco1)oc1ccccc12	nt	-4	1	1	nt	17
O=C1NC(=S)/C(=C\c2ccc(-c3ccccc3Cl)o2)S1	-2	0	0	5	-4	67*
COC(=O)C1CN(CCc2ccccc2)CCS(=O)(=O)N1Cc1ccccc1 (configuration not stated)	nt	5	3	-4	nt	0
CC1(C)Cc2c(c(=S)nc(-c3ccccc3)n2Cc2cccnc2)CO1	-9	0	19	1	3	-2
COc1cc2c3nnc(-c4ccc(F)cc4)c-3cn(Cc3ccc(F)cc3)c2cc1OC	-10	-4	2	1	3	0
CCSc1n[nH]c(=O)n1C	nt	8	3	3	nt	2
CCN(CC)c1nc(C(F)(F)F)nc2c1nnn2Cc1ccccc1	nt	4	39*	-4	1	1
CC1(C)OC(=O)C=C[C@]2(C)[C@H]3CC[C@@]4(C)[C@H](c5ccoc5)OC(=O)[C@H]5O[C@]54[C@]3(C)C(=O)C[C@@H]12	nt	1	0	-1	4	0
CCn1nnnc1SCC(=O)Nc1ccc2c(c1)OCO2	-6	-3	2	1	2	-2
S=c1[nH]nc(-c2cccc(Cl)c2)n1/N=C/c1ccco1	-11	nt	nt	nt	nt	nt
CCCc1cc(=O)[nH]c(SCC(=O)NC)n1	-11	-1	0	-3	-4	2
COc1ccc(C)cc1S(=O)(=O)N(CC(=O)Nc1cccc([N+](=O)[O-])c1)c1ccccc1	3	4	31*	-5	-11	11
Cc1ccc(N2NC(=O)/C(=C\c3cc4c(cc3[N+](=O)[O-])OCO4)C2=O)cc1C	-6	3	0	12	-7	24*
Cn1c(SCC(=O)Nc2sccc2C#N)nnc1C1CC1	nt	1	27*	1	-12	-2
SMILES	RBBP9 inhibitor	MBD2 DNA inh	UHRF1 MBD2 ctr	LEDGF integ inh	ABHD5 PLIN5 PPI	PRMT1 inh
CNC1=C(N(C(C)=O)c2ccc(Br)cc2)C(=O)c2ccccc2C1=O	-2	-20	0	23*	-8	-2
Cc1ccc(S(=O)(=O)n2ccc(-c3c(-c4ccc(F)cc4)noc3C)n2)cc1	nt	-1	-2	0	nt	0
COc1ccc(NCC(=O)N2CCCC2)cc1Cl	-7	-3	-1	53*	-7	-2
CCCC(=O)NC(c1ccc(Cl)cc1)c1ccc2cccnc2c1O (configuration not stated)	nt	0	-6	-1	12	-4
Cc1cc2nc(C3CCCCC3)c(Cc3ccccc3C(F)(F)F)n2c(C)c1Br	nt	-2	-3	1	-5	0
O=c1cc(CSc2ccccc2)[nH]c2ccccc12	nt	-7	-3	-2	6	-5
CC1CCN(S(=O)(=O)c2ccc3c(c2)c(=O)c(C(=O)N2CCCCC2)cn3C)CC1	-3	-2	73*	-3	3	-4
COc1ccccc1C(=O)NC1CCCCN(Cc2cccc(C(F)(F)F)c2)C1=O (configuration not stated)	nt	-5	-5	5	nt	-8
C[C@@H]1OC(C2CCCCC2)N(C)[C@H]2C[C@H]3c4[nH]c5c(-c6ccccc6)cccc5c4CCN3C(=O)[C@@H]12 (some centres not stated)	nt	1	-1	0	nt	-1
COc1ccc(/C=C/C(=O)Nc2ccc(NC(C)=O)cc2)cc1S(=O)(=O)N1CCOCC1	-7	0	32*	-3	2	6
CC(C)[C@H](NC(=O)c1ccccc1)C(=O)N1CCC[C@H]1C(=O)NCCc1ccccc1Cl	nt	2	-2	0	nt	1
C=CCn1c(SCC(N)=O)nnc1-c1cnccn1	1	0	74*	7	11	-4
COc1ccc(C2C(C(=O)N3CCC(C)CC3)CC(=O)N2c2ccc(OC)cc2)cc1 (configuration not stated)	nt	-2	0	-3	nt	-3
Cc1[nH]c2ccccc2c1CC(=O)Nc1ccc(Nc2cccnc2)c(-c2ccc(OC(F)(F)F)cc2)c1	nt	2	4	-3	nt	6
COc1ccc(-c2cc(-c3n[nH]c(=S)n3-c3cc(OC)ccc3OC)[nH]n2)cc1	-12	-1	2	4	-15	25*
Cc1cc(C)c(C)c(S(=O)(=O)N2CCN(C(=O)c3ccccc3OCc3c(C)noc3C)CC2)c1C	nt	-7	28*	5	9	0
COc1ccc(C(=O)NC2CC2)cc1OC1CCN(Cc2ccc(F)cc2Cl)CC1	nt	9	29*	9	6	2
COc1ccc(N2CCN(CCCNC(=O)CCc3cccc(Cl)c3)CC2)cc1	nt	0	2	1	nt	0
C=CCN1[C@H](C)COc2cccc(N3CCCC3)c2S1(=O)=O	nt	0	1	-1	nt	-3
COc1ccc(NC(=O)NCCCN2CCN(c3ccc(F)cc3)CC2)cc1OC	nt	-2	1	-3	nt	-3
Cn1c2ccc(F)cc2c2ncn(Cc3ccco3)c(=O)c21	-10	0	0	6	3	22*
